In ChEMBL document CHEMBL2384952, “Synthesis, antifungal and cytotoxic activities of 2-aryl-3-((piperidin-1-yl)ethyl)thiazolidinones” (Eur J Med Chem, 2013) one finds Cell viability, MFC and MIC data, which are given here for 5 compounds.

Each structure is given as a SMILES string. Converted amounts (≈) assume the structure as drawn.

The test system of series [1] is Vero. In words: Cytotoxicity against African green monkey Vero cells at 12.3 ug/mL by neutral red dye uptake assay relative to control. In kind it is cell-based. To be noted: chlorocebus sabaeus. Put shortly:
(§1)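 Vero cells (over 99% viable by trypan blue exclusion) were exposed to serial compound dilutions in E-MEM, with fresh E-MEM as negative control, for 72 h at 37 °C, 5% CO2. Cells were then given 3.3 mg/L neutral red for 2 h, and the dye was extracted with 50% ethanol/1% acetic acid. A540 was read, and viability was calculated as treated/control absorbance × 100.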

Series [2] concerns Vero. Briefly: Cytotoxicity against African green monkey Vero cells at 25 ug/mL by neutral red dye uptake assay relative to control. The class given is cell-based. To be noted: chlorocebus sabaeus. In outline:
as §1

In series [3] the test system is Vero. In words: Cytotoxicity against African green monkey Vero cells at 49 ug/mL by neutral red dye uptake assay relative to control. In kind it is cell-based. The note with it: chlorocebus sabaeus. Put shortly:
as §1

Series [4] concerns Vero. Briefly: Cytotoxicity against African green monkey Vero cells at 98 ug/mL by neutral red dye uptake assay relative to control. To be noted: chlorocebus sabaeus. In kind it is cell-based. In outline:
as §1

Series [5] relates to Vero. In words: Cytotoxicity against African green monkey Vero cells at 197 ug/mL by neutral red dye uptake assay relative to control. In kind it is cell-based. To be noted: chlorocebus sabaeus. In outline:
as §1

Series [6] has as its system Vero. In words: Cytotoxicity against African green monkey Vero cells at 394 ug/mL by neutral red dye uptake assay relative to control. The class given is cell-based. The note with it: chlorocebus sabaeus. Put shortly: as §1
The test system of series [7] is Vero. Briefly: Cytotoxicity against African green monkey Vero cells at 787 ug/mL by neutral red dye uptake assay relative to control. The class given is cell-based. The note with it: chlorocebus sabaeus. Put shortly:
as §1

In series [8] the test system is Vero. In words: Cytotoxicity against African green monkey Vero cells at 1575 ug/mL by neutral red dye uptake assay relative to control. The class given is cell-based. The note with it: chlorocebus sabaeus. In outline: as §1
The subject of series [9] is Vero. In words: Cytotoxicity against African green monkey Vero cells at 3150 ug/mL by neutral red dye uptake assay relative to control. The class given is cell-based. To be noted: chlorocebus sabaeus. Put shortly: as §1
Another series concerns Candida parapsilosis. Briefly: Antifungal activity against Candida parapsilosis after 48 hrs by CLSI M27A3 broth microdilution method. In kind it is functional. To be noted: Lodderomyces parapsilosis. In outline:
(§2)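 Yeasts were kept on Sabouraud dextrose agar and subcultured at 35 °C for at least 2 days. They were suspended in saline to McFarland 0.5 and diluted in RPMI. Ten successive dilutions were made from a 1.6 mg/mL DMSO stock per CLSI broth microdilution, then incubated at 37 °C for 48 h. Growth was read visually against a growth-control well, and MIC is the lowest concentration inhibiting growth.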
Background: Broth dilution looks for growth in wells or tubes with falling amounts of substance.

A further series deals with Geotrichum. Briefly: Antifungal activity against Geotrichum species after 48 hrs by CLSI M27A3 broth microdilution method. In kind it is functional. In outline:
as §2

Another series relates to Papiliotrema laurentii. In words: Antifungal activity against Cryptococcus laurentii after 48 hrs by CLSI M27A3 broth microdilution method. The class given is functional. Put shortly:
as §2

The test system of a further series is Rhodotorula. Briefly: Antifungal activity against Rhodotorula species after 48 hrs by CLSI M27A3 broth microdilution method. In kind it is functional. Put shortly:
as §2

For the next series, the system named is Candida albicans. In words: Antifungal activity against Candida albicans after 48 hrs by CLSI M27A3 broth microdilution method. In kind it is functional. In outline:
as §2

The next series deals with Trichosporon asahii. Briefly: Antifungal activity against Trichosporon asahii after 48 hrs by CLSI M27A3 broth microdilution method. In kind it is functional. In outline: as §2
Series [10] concerns Meyerozyma guilliermondii. Briefly: Antifungal activity against Candida guilliermondii after 48 hrs by CLSI M27A3 broth microdilution method. The class given is functional. In outline:
as §2

Usually MFC stands for the smallest concentration meeting the test's criterion for killing the fungus. What is called MIC is the lowest concentration that inhibits growth of the organism.

Turning to `O=C1CSC(c2ccc(O)cc2)N1CCN1CCCCC1` (stereo unspecified), the Cell viability in the series on Vero [1] is reported as 100%; in the series with Vero [2], 100%; in the series with Vero [3], 96%; in the series on Vero [4] it was 94%; in the series with Vero [5], 87%; in the series with Vero [6] it was 76%. Further, the Cell viability was determined as 57% in the series on Vero [7], 12% in the series with Vero [8] and 10% in the series on Vero [9]. Further, the minimal fungicidal concentration (MFC) with Candida parapsilosis came to 100 µg/mL (≈ 326 µM); with Geotrichum it was 50 µg/mL (≈ 163 µM); against Papiliotrema laurentii, 100 µg/mL (≈ 326 µM); with Rhodotorula, 25 µg/mL (≈ 81.6 µM); in the series on Candida albicans, 100 µg/mL (≈ 326 µM); against Trichosporon asahii, 50 µg/mL (≈ 163 µM). Further, in series [10], the MFC came to 100 µg/mL (≈ 326 µM). Also, the MIC with Candida parapsilosis turned out to be 100 µg/mL (≈ 326 µM); against Geotrichum, 50 µg/mL (≈ 163 µM); with Papiliotrema laurentii it was 100 µg/mL (≈ 326 µM); with Rhodotorula, 25 µg/mL (≈ 81.6 µM); in the series on Candida albicans it was 100 µg/mL (≈ 326 µM); in the series with Trichosporon asahii, 50 µg/mL (≈ 163 µM). In addition, the MIC in series [10] was determined as 100 µg/mL (≈ 326 µM).
For `COc1cccc(C2SCC(=O)N2CCN2CCCCC2)c1` (stereo unspecified), the Cell viability was 100% with Vero [1]; 97% with Vero [2]; 90% in the series on Vero [3]; 84% in the series on Vero [4]; 66% in the series with Vero [5]; 57% in the series on Vero [6]. Further, the Cell viability is listed as 19% in the series on Vero [7], 11% in the series on Vero [8] and 6% in the series on Vero [9]. In addition, the MFC in the series on Candida parapsilosis is 100 µg/mL (≈ 312 µM); against Geotrichum, more than 400 µg/mL; against Papiliotrema laurentii it was 100 µg/mL (≈ 312 µM); in the series with Rhodotorula, 33.5 µg/mL (≈ 105 µM); against Candida albicans it was 100 µg/mL (≈ 312 µM); against Trichosporon asahii, more than 400 µg/mL. Further, the MFC in [10] was 100 µg/mL (≈ 312 µM). For the same compound, the MIC was 100 µg/mL (≈ 312 µM) in the series on Candida parapsilosis; more than 400 µg/mL with Geotrichum; 100 µg/mL (≈ 312 µM) in the series on Papiliotrema laurentii; 33.5 µg/mL (≈ 105 µM) in the series on Rhodotorula; 100 µg/mL (≈ 312 µM) with Candida albicans; more than 400 µg/mL against Trichosporon asahii. Further, the MIC in series [10] was 100 µg/mL (≈ 312 µM).
As for `Cc1ccc(C2SCC(=O)N2CCN2CCCCC2)cc1` (stereo unspecified), the Cell viability in the series with Vero [1] worked out at 100%; with Vero [2], 100%; in the series on Vero [3], 100%; with Vero [4] it was 100%; with Vero [5], 85%; in the series with Vero [6], 51%. Besides, the Cell viability in the series with Vero [7] was determined as 17%; in the series on Vero [8], 13%; with Vero [9] it was 12%. For the same compound, the minimal fungicidal concentration (MFC) in the series with Candida parapsilosis is 100 µg/mL (≈ 328 µM); with Geotrichum, 100 µg/mL (≈ 328 µM); against Papiliotrema laurentii, 66 µg/mL (≈ 217 µM); in the series with Rhodotorula, 37.5 µg/mL (≈ 123 µM); with Candida albicans, 62 µg/mL (≈ 204 µM); in the series with Trichosporon asahii it was 50 µg/mL (≈ 164 µM). Moreover, the minimum fungicidal concentration (MFC) in series [10] is 100 µg/mL (≈ 328 µM). The minimum inhibitory concentration (MIC) worked out at 100 µg/mL (≈ 328 µM) against Candida parapsilosis; 100 µg/mL (≈ 328 µM) in the series on Geotrichum; 66 µg/mL (≈ 217 µM) against Papiliotrema laurentii; 37.5 µg/mL (≈ 123 µM) in the series with Rhodotorula; 62 µg/mL (≈ 204 µM) against Candida albicans; 50 µg/mL (≈ 164 µM) in the series on Trichosporon asahii. This compound returned an MIC in series [10] of 100 µg/mL (≈ 328 µM).
On to `O=C1CSC(c2c(Cl)cccc2Cl)N1CCN1CCCCC1` (stereo unspecified), for which the Cell viability is reported as 100% in the series on Vero [1]; 100% in the series with Vero [2]; 100% in the series on Vero [3]; 76% with Vero [4]; 75% in the series on Vero [5]; 32% in the series on Vero [6]. Besides, the values for the Cell viability in the series with Vero [7], in the series with Vero [8] and in the series on Vero [9] were 11%, 10% and 7%, respectively. Moreover, the MFC amounted to 100 µg/mL (≈ 278 µM) with Candida parapsilosis; 50 µg/mL (≈ 139 µM) in the series on Geotrichum; 200 µg/mL (≈ 557 µM) against Papiliotrema laurentii; 30 µg/mL (≈ 83.5 µM) against Rhodotorula; 75 µg/mL (≈ 209 µM) against Candida albicans; 50 µg/mL (≈ 139 µM) in the series on Trichosporon asahii. In series [10], this compound yielded an MFC of 200 µg/mL (≈ 557 µM). Besides, the MIC against Candida parapsilosis was 100 µg/mL (≈ 278 µM); with Geotrichum, 50 µg/mL (≈ 139 µM); with Papiliotrema laurentii, 200 µg/mL (≈ 557 µM); against Rhodotorula, 30 µg/mL (≈ 83.5 µM); with Candida albicans it was 75 µg/mL (≈ 209 µM); against Trichosporon asahii, 50 µg/mL (≈ 139 µM). For the same compound, it took 200 µg/mL (≈ 557 µM) to inhibit growth in series [10] (MIC).
Turning to `OC(Cn1cncn1)(Cn1cncn1)c1ccc(F)cc1F` [FLUCONAZOLE], the MFC against Candida parapsilosis worked out at 1 µg/mL (≈ 3.27 µM); in the series on Geotrichum, 8 µg/mL (≈ 26.1 µM); against Papiliotrema laurentii, 1 µg/mL (≈ 3.27 µM); in the series on Rhodotorula, 26.5 µg/mL (≈ 86.5 µM); in the series on Candida albicans, 1 µg/mL (≈ 3.27 µM); in the series on Trichosporon asahii, 1 µg/mL (≈ 3.27 µM). The MFC in series [10] turned out to be 16 µg/mL (≈ 52.2 µM). Further, the minimal inhibitory concentration (MIC) with Candida parapsilosis was found to be 1 µg/mL (≈ 3.27 µM); in the series on Geotrichum, 8 µg/mL (≈ 26.1 µM); with Papiliotrema laurentii, 1 µg/mL (≈ 3.27 µM); in the series with Rhodotorula it was 26.5 µg/mL (≈ 86.5 µM); in the series on Candida albicans, 1 µg/mL (≈ 3.27 µM); in the series on Trichosporon asahii, 1 µg/mL (≈ 3.27 µM). For the same compound, the MIC in [10] was 16 µg/mL (≈ 52.2 µM).
